An excerpt weighted towards active compounds, which were near 1.8% of everything screened.
HTRA1 inhibitor: inhibitors of human serine peptidase HTRA1; AID 504803; inhibition, % at 5.96 µM; recombinant HTRA1, FP-rhodamine activity-based probe, fluorescence polarization; 340,000 tested, 0.5% active; Q92743; in the data active = inhibition above about 36%
ABHD4 inh: ABHD4 (mouse) inhibition, primary FP screen. Q8VD66. purified mABHD4, FP-Rh probe fluorescence polarization. inhibition, % at 8.92 µM. 370,000 tested, 0.54% active. AID 720543;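 active = inhibition exceeding the mean over every tested compound plus 3 SD, cut at about 30% in these data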
Target sequence (Q8VD66 whole entry, looked up): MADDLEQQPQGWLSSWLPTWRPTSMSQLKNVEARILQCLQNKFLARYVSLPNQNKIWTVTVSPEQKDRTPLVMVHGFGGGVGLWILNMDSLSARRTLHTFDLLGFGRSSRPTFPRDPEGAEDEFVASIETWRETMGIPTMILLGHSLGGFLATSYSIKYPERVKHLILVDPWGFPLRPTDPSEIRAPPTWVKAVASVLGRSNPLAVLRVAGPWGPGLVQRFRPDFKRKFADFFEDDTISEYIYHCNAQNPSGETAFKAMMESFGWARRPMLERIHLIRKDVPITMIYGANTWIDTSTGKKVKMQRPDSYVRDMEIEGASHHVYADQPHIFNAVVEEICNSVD
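Assay system: Wild-type mouse ABHD4 protein | Medium: HEPES pH 7.0 buffer, 150 mM NaCl, 0.01% Pluronic F-127 | Incubation: Enzyme–compound pre-incubation 45 min, then probe 60 min, both 25 °C | Technique: Fluorescence polarization with parallel and perpendicular emission, 525/598 nm | Evaluation: % inhibition of FP-Rh probe binding versus controls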
PME-1 inh: PME-1 (human) inhibition | recombinant PME-1, FP-Rh probe fluorescence polarization | Q9Y570 | 320,000 tested, 0.53% active | inhibition, % at 5.9 µM;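 active = inhibition above the campaign mean of all compounds plus 3 SD, cut at about 26% in these data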;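 note: competitive labeling of PME-1 active site by serine hydrolase directed probe; inhibitors block probe labeling so polarization falls and inhibition rises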
Fam108B inh: counter-screen for RBBP9 inhibitors: inhibitors of mouse Fam108B; 300,000 tested, 0.33% active; inhibition, % at 9.51 µM; recombinant Fam108B, FP-Rh probe fluorescence polarization; AID 1947;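 active = inhibition above the screen mean inhibition plus 3 SD, computed separately per campaign, cut at about 18% in these data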;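 note: inhibitors lower polarization as less probe binds the enzyme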
SIAE primary: blocks human sialic acid acetylesterase; SIAE FP-Rh probe binding, fluorescence polarization; inhibition, % at 9.66 µM; 370,000 tested, 0.69% active; AID 1053197;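 active = inhibition above a cutoff: mean of compounds within the control limits plus 3 SD of those, cut at about 17% in these data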
TCR CD3 inh: human TCR-CD3 binding inhibition; 360,000 tested, 0.37% active; TAMRA-labeled TCR probe fluorescence, biochemical; inhibition, % at 9.4 µM;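 note: recombinant mutant TCR 2C K166C tagged with TAMRA read by polarization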
Fam108b inh conf: Fam108b (mouse) hydrolase inhibition, confirmation assay. shares compounds with Fam108B inh. recombinant Fam108b, FP-Rh probe fluorescence polarization. inhibition, % at 9.51 µM. 930 tested, 44% active. AID 1978;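 active = inhibition above a limit from the primary screen, the mean over all compounds plus 3 SD, cut at about 19% in these data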;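 note: inhibitors free the probe so polarization falls as inhibition rises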
Fam108b ABPP HTS: mouse ABHD17B inhibition. shares compounds with Fam108B inh. inhibition, % at 20 µM. 260 tested, 44% active. recombinant Fam108b, gel-based ABPP, fluorophosphonate probe; in the data active = inhibition above about 40%
HTRA1 inh conf: HTRA1 (human) inhibition, confirmation; shares compounds with HTRA1 inhibitor; 1,600 tested, 66% active; inhibition, % at 5.96 µM; recombinant HTRA1, FP-rhodamine activity-based probe, fluorescence polarization;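 active = mean inhibition over three repeats above a set limit taken from the earlier primary screen, cut at about 37% in these data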;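 note: inhibitors block probe binding so polarization drops and inhibition rises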
BSA TAMRA ctr: BSA probe counter-screen for TCR-CD3 inhibitors; TAMRA-labeled BSA probe fluorescence counterscreen; shares compounds with TCR CD3 inh; 1,200 tested, 10% active; AID 652035; inhibition, % at 9.4 µM; in the data active = inhibition above about 23%
TCR-CD3 conf: confirmation of human TCR-CD3 interaction inhibitors; shares compounds with TCR CD3 inh; TAMRA-labeled TCR probe fluorescence binding assay; inhibition, % at 9.4 µM; 1,200 tested, 48% active
ABHD4 confirm: ABHD4 (mouse) inhibition, FP confirmation; shares compounds with ABHD4 inh; purified mABHD4, FP-Rh probe fluorescence polarization; inhibition, % at 8.92 µM; 1,800 tested, 55% active;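 active = mean inhibition across replicates above the hit cutoff set in the primary screen, cut at about 30% in these data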
SIAE confirm: confirmation of human SIAE inhibitors. AID 1117263. inhibition, % at 9.66 µM. 2,300 tested, 13% active. shares compounds with SIAE primary. SIAE FP-Rh activity-based probe, fluorescence polarization;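 active = mean inhibition of the replicates above the hit cutoff set in the primary screen, cut at about 17% in these data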;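 note: inhibitors lower polarization as more probe stays unbound to SIAE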
Hits are given with their value; n = inactive; x = no result shown. Cut-off read from the data, not from the text of the source, unless noted: active = inhibition above about 19%; inactive = the rest.

SMILES	HTRA1 inhibitor	ABHD4 inh	PME-1 inh	Fam108B inh	SIAE primary	TCR CD3 inh	HTRA1 inh conf	others
Nc1ncnc2c1ncn2[C@@H]1O[C@H](C(=O)NCc2ccc(OC(F)(F)F)cc2)[C@@H](O)[C@H]1O	x	n	x	x	n	n	x
Cc1ccc(-c2ccc(/C=C(\C#N)C(=O)Nc3cc(C)nn3-c3ccccc3)o2)cc1	x	x	n	n	x	x	x
CN(C)CCN(Cc1ccc(Cl)cc1)c1ccccn1	n	n	n	n	n	n	x
COc1cccc(OCCn2cc(/C=N/NC(=O)c3ccncc3)c3ccccc32)c1	n	n	n	25.3	30.5	n	x	Fam108b inh conf=n;SIAE confirm=n
CC(Sc1nnc(NCc2ccccc2)s1)C(=O)Nc1ccc2c(c1)C(=O)c1ccccc1C2=O (configuration not stated)	n	n	n	37.7	17.9	n	x	Fam108b inh conf=19.1;SIAE confirm=n
Cc1ccc(-n2c(O)c(/C=N/Nc3ccc(S(=O)(=O)N4CCOCC4)cc3[N+](=O)[O-])c3ccccc3c2=O)c(C)c1	48.0	n	34.4	32.2	20.9	n	156.3	Fam108b inh conf=45.5;Fam108b ABPP HTS=45.0;SIAE confirm=n
Oc1ccc(Nc2nc(-c3ccc4ccccc4c3)cs2)cc1	n	n	n	n	n	n	x
Cc1ccsc1C(=O)N1CC=C(c2ccccc2)CC1	n	n	n	n	n	n	x
COc1ccc(/C=N/NC(=O)c2cc3c(OC)ccc(OC)c3[nH]2)cc1O	n	32.7	39.6	30.5	23.7	n	x	Fam108b inh conf=n;ABHD4 confirm=46.9;SIAE confirm=n
CC(C)C[C@H](NC(=O)c1nc[nH]c1C(=O)N1CCC(C)CC1)C(=O)OC(C)(C)C	n	n	n	n	n	n	x
Nc1ccc(O)c2c1C(=O)c1ccccc1C2=O	88.2	86.5	56.3	53.0	55.0	42.9	95.8	Fam108b inh conf=49.5;Fam108b ABPP HTS=n;BSA TAMRA ctr=23.6;TCR-CD3 conf=27.2;ABHD4 confirm=73.8;SIAE confirm=53.8
CCn1nnc2cc(C(=O)Nc3cc(Cl)ccc3C)ccc21	n	n	n	x	n	n	x
CCN(C(=S)NCCOC)c1cccc2ccccc12	n	n	n	n	n	n	x
C[C@H]1[C@@H](NCC2CCCCC2)CC[C@@]23CCCN2C(=O)CCC[C@@H]13	x	n	x	x	n	x	x
O=C(Nc1ccc(Nc2ccccc2)cc1)Nc1ccccc1Cl	n	n	31.4	22.2	23.6	n	x	Fam108b inh conf=n;SIAE confirm=n
CCCCCn1c(=O)c(-c2nc3ccccc3[nH]2)c(O)c2ccccc21	x	n	n	n	n	n	x
COc1ccc(OC)c2[nH]c(C(=O)N/N=C/c3ccccc3O)cc12	53.9	n	59.7	53.2	34.8	n	n	Fam108b inh conf=20.8;SIAE confirm=n
COc1ccccc1NC(=O)c1cc2cc(Br)ccc2cc1O	n	n	n	38.1	42.7	n	x	Fam108b inh conf=n;SIAE confirm=n
CN(C)c1ccc(N/C=C/C(=O)c2ccccc2)cc1	54.4	45.5	n	n	n	n	n	ABHD4 confirm=n
CC(C)(C)c1ccc(O)c(N=Cc2cc(Br)ccc2O)c1	41.3	n	n	n	n	n	42.3
Cc1cc(SCC(=O)N/N=C/c2ccc(O)c(O)c2)c(C)cc1Br	76.7	n	n	n	21.0	n	75.7	SIAE confirm=n
CC1CCc2c(C(=O)NCC3CCCO3)csc2C1 (configuration not stated)	n	n	n	n	n	n	x
O=C(CCCSc1ccccc1)Nc1nc(-c2ccco2)c(-c2ccco2)s1	n	n	33.0	47.2	27.8	23.0	x	Fam108b inh conf=32.2;Fam108b ABPP HTS=75.0;BSA TAMRA ctr=n;TCR-CD3 conf=n;SIAE confirm=n
S=C(Nc1ccc(N2CCOCC2)cc1)Nc1ccc2nc(-c3ccco3)c(-c3ccco3)nc2c1	47.7	37.7	50.5	n	20.5	n	n	ABHD4 confirm=42.5;SIAE confirm=n
COc1cc2[nH]c3c(Cl)ncnc3c2cc1OC	n	n	n	n	n	n	x

High-throughput results deposited in PubChem BioAssay by The Scripps Research Institute Molecular Screening Center.
